Values joined by “and” are separate entries in the source; they are usually repeats but may differ in a detail not shown here. Equal values may be shown once. “Also recorded” adds a separate entry of the source. Read-outs that look alike come from different tables or passages of the source.

Data set [1] concerns CYP2D6. To be noted: humans; ref O'Mathuna et al. [2008]; cited from earlier work.
Data set [2] deals with CYP2D6. To be noted: CYP2D6 with MDMA in human liver microsomes; ref Heydari et al. [2004]; cited from earlier work.
Data set [3] in a line: Pharmacokinetics of diclofenac in rats after 3 days administration of sesamin. As to conditions: for AUC(0-t) / Cmax / Tmax / half-life: rat, plasma, po, 10 mg/kg; for AUC(0-t): AUC0–24 h; for AUC(0-t) / Cmax / Tmax: diclofenac 10 mg/kg bw intragastric; for half-life: t1/2, diclofenac 10 mg/kg bw intragastric. In kind it is in vivo, rat.
The format of data set [4] is in vivo, rat. As to conditions: rats.
The conditions of data set [5]: humans, sesamin supplement 50 mg/day for 28 days; ref Tomimori et al. [2013]; cited from earlier work.
Data set [6] is described as follows: Estimation of the maximum inlet concentration to the liver. To be noted: for absorption rate constant: assumed, roughly estimated from the data by Tomimori et al. [2013]; for maximum inlet concentration to the liver: humans, following the 50 mg oral dose, eqn. 1. On the set-up: species or system human.
Data set [7] concerns CYP2C9. To be noted: cited from earlier work.
Data set [8] has as its system rat CYP2C (rat liver microsomes). It is filed as biochemical. Summed up:
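Rat liver microsomes (0.5 mg protein/mL) with 1 mmol/L NADPH in 100 mmol/L phosphate (pH 7.4), 37°C. Test compound in DMSO (20 μmol/L final) versus DMSO reference. Difference spectra (400–500 nm) were taken at 0–120 min, tracking A459 minus A500. Parent and catechol metabolites were quantified in parallel by HPLC of methanol-quenched aliquots taken at the same times. Mean ± SD, at least duplicates.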

Data set [9] is described as follows: Hepatic sesamin concentration in rats. In kind it is in vivo. As to conditions: rat, liver, oral, 100 mg/kg.
The nature of data set [10]: Plasma concentration of sesamin in rats. As to conditions: rat, po, 100 mg/kg. In kind it is in vivo. The method in brief: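 Test compound in corn oil was given intragastrically by feeding needle. The organic phase was dried and the residue taken up in 100 μL acetonitrile. HPLC: methanol/0.05% TFA gradient, fluorescence ex 298/em 325 nm; mean ± SD, n = 12.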
Data set [11] concerns the target CYP2C9 (Homo sapiens, UniProt P11712). It is filed as biochemical. To be noted: human liver microsomes, pH 7.4, probe diclofenac (100 μmol/L), diclofenac hydroxylation.
In data set [12] the target is T1, CYP2C in rat liver microsomes (CYP2C11) (Rattus norvegicus, UniProt P08683).
T1 sequence (P08683 1-500): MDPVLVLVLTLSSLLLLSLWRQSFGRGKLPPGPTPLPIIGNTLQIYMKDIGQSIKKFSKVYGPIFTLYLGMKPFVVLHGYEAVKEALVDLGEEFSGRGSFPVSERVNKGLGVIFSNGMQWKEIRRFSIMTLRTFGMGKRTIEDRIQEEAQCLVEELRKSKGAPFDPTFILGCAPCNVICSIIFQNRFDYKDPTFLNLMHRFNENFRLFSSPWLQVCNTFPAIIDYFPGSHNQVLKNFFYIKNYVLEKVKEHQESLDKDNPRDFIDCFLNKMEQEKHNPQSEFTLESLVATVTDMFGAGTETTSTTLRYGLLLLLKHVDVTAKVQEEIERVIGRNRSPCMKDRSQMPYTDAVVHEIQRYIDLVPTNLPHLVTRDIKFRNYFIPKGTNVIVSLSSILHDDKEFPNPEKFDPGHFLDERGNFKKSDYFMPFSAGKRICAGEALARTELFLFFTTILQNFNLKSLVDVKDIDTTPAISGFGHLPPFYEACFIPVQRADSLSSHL
It is filed as biochemical.

The next data set addresses T2, recombinant rat CYP2C11 (Rattus norvegicus, UniProt P08683).
T2 sequence (P08683 1-500): T1 sequence (P08683 1-500)
Put plainly: Sesamin-induced difference spectrum of recombinant rat CYP2C11. To be noted: recombinant rat CYP2C11, NADPH, 20 μmol/L sesamin. It is filed as biochemical. The method in brief: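 Recombinant rat CYP2C11 from baculovirus-infected insect cells (50 pmol/mL) with 1 mmol/L NADPH in 100 mmol/L phosphate (pH 7.4) at 37°C. Test compound in DMSO (20 μmol/L final) went into the sample cuvette and an equal volume of DMSO into the reference. Difference spectra were recorded over 400–500 nm after 7 and 60 min incubation.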

Another data set concerns rat CYP2C. In kind it is in vivo. To be noted: rats, sesamin 0, 10, 100 mg/kg bw for 7 days. Summed up: (§1)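 Male Sprague–Dawley rats were acclimated for 7 days before dosing. Liver microsomes: liver rinsed in ice-cold saline, homogenized in four volumes of ice-cold 1.15% KCl, spun at 10,000g for 20 min, then the supernatant at 100,000g for 60 min. The pellet was resuspended in 20 mmol/L phosphate buffer (pH 7.4) with 1.15% KCl. Protein was measured by bicinchoninate assay.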

The conditions of data set [13]: assumed; ref Moazzami et al. [2007]; cited from earlier work.
The subject of data set [14] is CYP2C-mediated diclofenac hydroxylation activity. It is filed as in vivo, rat. To be noted: rats, sesamin 0, 10, 100 mg/kg bw for 7 days. The method in brief: as §1
[15] abbreviates: after sesamin 10 mg/kg bw for 3 days.
[16] abbreviates: after sesamin 100 mg/kg bw for 3 days.
[17] abbreviates: control (0 mg/kg bw sesamin for 3 days).

CYP2C9 (Homo sapiens, UniProt P11712), sequence (P11712 whole entry): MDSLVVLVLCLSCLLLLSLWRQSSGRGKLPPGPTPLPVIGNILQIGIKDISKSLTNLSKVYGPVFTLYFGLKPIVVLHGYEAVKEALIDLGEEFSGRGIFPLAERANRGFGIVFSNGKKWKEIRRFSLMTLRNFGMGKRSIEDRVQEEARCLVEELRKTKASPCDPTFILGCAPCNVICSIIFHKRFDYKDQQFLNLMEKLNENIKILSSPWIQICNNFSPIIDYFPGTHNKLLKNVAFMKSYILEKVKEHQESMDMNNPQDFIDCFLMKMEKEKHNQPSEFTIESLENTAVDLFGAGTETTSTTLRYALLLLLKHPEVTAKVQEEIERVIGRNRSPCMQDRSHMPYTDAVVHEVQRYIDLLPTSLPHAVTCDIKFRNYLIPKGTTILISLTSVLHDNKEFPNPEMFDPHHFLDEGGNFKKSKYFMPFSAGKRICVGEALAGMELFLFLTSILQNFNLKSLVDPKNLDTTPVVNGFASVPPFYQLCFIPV

Regarding `CNC(C)Cc1ccc2c(c1)OCO2` (centres unmarked) [MDMA, 3,4-Methylenedioxymethamphetamine], in the data set on CYP2D6 [1], the “increase of dextromethorphan AUC0-8 h when administered with MDMA” value is on record as “approximately 10 fold”, the “increase of dextromethorphan AUC after MDMA administration” value was “approximately 10 fold” and the “increase of dextromethorphan Cmax after MDMA administration” value is “approximately 10 fold”. Further, in the data set with CYP2D6 [2], the kinact was 0.12 to 0.26 min⁻¹.
With `O=C(O)Cc1ccccc1Nc1c(Cl)cccc1Cl` [diclofenac], the AUC(0-t) in data set [3] (setting [15]) was 4620 ng·h/mL; in data set [3] (setting [16]), 6930 ng·h/mL; in data set [3] (setting [17]), 4880 ng·h/mL; in data set [4] (rat, plasma, po, 10 mg/kg, AUC0–24 h, diclofenac 10 mg/kg bw intragastric, control (0 mg/kg bw sesamin at same time)) it was 5480 ng·h/mL. Further, the Cmax in data set [3] (setting [15]) turned out to be 1200 ± 500 ng/mL; in [3] (setting [16]), 1300 ± 600 ng/mL; in data set [3] (setting [17]), 1800 ± 800 ng/mL; in data set [4] (rat, plasma, po, 10 mg/kg, Cmax, diclofenac 10 mg/kg bw intragastric, control (0 mg/kg bw sesamin at same time)) it was 2100 ± 1700 ng/mL. Further, the Tmax in data set [3] (setting [15]) is 7 min; in [3] (setting [16]) it was 7.2 min; in data set [3] (setting [17]) it was 5.4 min; in [4] (rat, plasma, po, 10 mg/kg, Tmax, diclofenac 10 mg/kg bw intragastric, control (0 mg/kg bw sesamin at same time)), 5.6 min. Further, the half-life in data set [3] (setting [15]) was 14.8 ± 9.3 h; in [3] (setting [16]) it was 11.1 ± 6.8 h; in data set [3] (setting [17]), 10.6 ± 2.9 h; in data set [4] (rat, plasma, po, 10 mg/kg, t1/2, diclofenac 10 mg/kg bw intragastric, control (0 mg/kg bw sesamin at same time)), 9.8 ± 5.1 h.
`c1cc2c(cc1[C@H]1OC[C@H]3[C@@H]1CO[C@@H]3c1ccc3c(c1)OCO3)OCO2` [episesamin]: in data set [5], the “accumulation after repeated administration” value is listed as “did not detect the accumulation; also recorded: no accumulation”. In [6], the absorption rate constant is 1.5 h⁻¹ and the “maximum inlet concentration to the liver” value was 410 nmol/L. Also, the “kinact/Ki value for recombinant human CYP2C9 relative to sesamin” value in the data set on CYP2C9 [7] (recombinant human CYP2C9, ref previous studies of the authors) is “five times smaller”. Further, the “kinact/Ki app for CYP2C9 relative to sesamin” value in the data set on CYP2C9 [7] (ref Yasuda et al. [2012]) is listed as “approximately one-fifth”.
As for `c1cc2c(cc1[C@H]1OC[C@H]3[C@@H]1CO[C@@H]3c1ccc3c(c1)OCO3)OCO2` [sesamin], in data set [8] (rat liver microsomes), the “half-life time of the MI complex of sesamin” value amounted to 0.167 h and the “time to disappearance of the 459 nm peak after the termination of the metabolism” value is at most 30 min. Further, in data set [8] (rat liver microsomes 0.5 mg/mL, 20 μmol/L sesamin, at 60 min), the “conversion of sesamin to SC-2 via SC-1” value is listed as “almost all of sesamin was converted to SC-2 via SC-1”. Moreover, in [8] (rat liver microsomes, NADPH, 20 μmol/L sesamin, 37°C), the “peak of sesamin-induced difference spectrum (MI complex)” value is 459 nm. Also, in [3] (sesamin 0, 10, 100 mg/kg bw for 3 days, then diclofenac 10 mg/kg bw), the “effect of sesamin on pharmacokinetic parameters of diclofenac (Cmax, Tmax, AUC)” value is “No significant differences”. In addition, the “accumulation after repeated administration” value in data set [5] is “did not detect the accumulation; also recorded: no accumulation”. Also, in data set [6], the absorption rate constant is 0.5 h⁻¹ and the “maximum inlet concentration to the liver” value is given as 130 nmol/L. Further, the concentration at 1 h in data set [9] is 390 ng/g and 1.1 µM. Also, the kinact with CYP2C9 [7] (CYP2C9 with sesamin in human liver microsomes, ref Yasuda et al. [2010]) is 0.13 min⁻¹. Further, in data set [10], the maximum concentration (Cmax) is 33 ng/mL and 94 nM; the Tmax was 1.2 ± 0.6 h. Moreover, at CYP2C9 [11], the kinact was 0.00217 s⁻¹ and the kinact/KI is 96.7 M⁻¹ s⁻¹. In data set [12], the kinact was 0.00132 s⁻¹. In data set [12] (rat liver microsomes, sesamin 0-50 μmol/L, preincubation 0, 5, 10 min), the “inhibition of 4'- and 5-hydroxylation activities toward diclofenac” value was “time- and concentration-dependently inhibited”. Further, in data set [12] (read-out: kinact/Ki app), the kinact/KI was 48.3 M⁻¹ s⁻¹. In addition, at recombinant rat CYP2C11, the “peak of sesamin-induced difference spectrum (MI complex)” value is recorded as 459 nm. The “effect of sesamin on the diclofenac pharmacokinetics” value in [4] (sesamin 0, 10, 100 mg/kg bw and diclofenac 10 mg/kg bw simultaneously) was “no significant effects”. For the same molecule, the “expression of CYP2C protein in liver microsomes” value in the data set with rat CYP2C was “no significant differences; also recorded: no remarkable change”. Moreover, in data set [13], the fraction absorbed is on record as 30%. The “diclofenac hydroxylation activity in liver microsomes” value in [14] is “no significant effects; also recorded: no significant differences; also recorded: no remarkable change”.

These data come from publication PMC4618645 (Pharmacology Research & Perspectives, 2015).
